The results in this text go back to ChEMBL document CHEMBL1134663, “Investigation of 5-nitrofuran derivatives: synthesis, antibacterial activity, and quantitative structure-activity relationships” (J Med Chem, 2001).

The test system of one test is Caulobacter vibrioides. As to the kind of experiment: Compound was tested against gram-negative Caulobacter crescentus, strain NA 1000 bacteria. As to conditions: read-out: Log 1/IC50 (converted). In kind it is functional, organism-based. An outline of the steps:
(§1)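 Sequential broth macrodilution. S. aureus was grown in TSB at 37 °C and C. crescentus in PYE (peptone, yeast extract, 0.8 mM MgSO4, 0.5 mM CaCl2) at 30 °C. Inoculum was an 8 h exponential culture diluted to about 2 × 10^5 bacteria/mL and added 1:1 to 2-fold serial dilutions. Incubation was 12 h (S. aureus) or 20 h (C. crescentus). Growth was read at A600, and the 50% growth inhibition concentration is reported as log(1/IC50), µmol/mL.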

The next test deals with Staphylococcus aureus. Kind of test: Activity against gram-positive Staphylococcus aureus strain ATCC 25923 bacteria. The format is functional, organism-based. The conditions noted are these: read-out: Log 1/IC50 (converted). In outline:
as §1

For the compound `CC(=O)Oc1ccc([N+](=O)[O-])cc1C(=O)/C=C/c1ccc([N+](=O)[O-])o1`, the IC50 in the test on Caulobacter vibrioides was 14.8 mM; in the test with Staphylococcus aureus it was 16.2 mM.

For `O=C(/C=C/c1ccc([N+](=O)[O-])o1)c1cc(Cl)ccc1O`, the IC50 in the test with Staphylococcus aureus was 11.7 mM.

Regarding `COc1ccc2c(c1)C(=O)/C(=C/c1ccc([N+](=O)[O-])o1)O2`, the IC50 in the test on Caulobacter vibrioides was 1.05 mM; in the test on Staphylococcus aureus, 0.151 mM.

For the compound `O=C1/C(=C/c2ccc([N+](=O)[O-])o2)Oc2ccc(Br)cc21`, the IC50 is 3.16 mM in the test on Caulobacter vibrioides and 0.661 mM in the test on Staphylococcus aureus.

As to `N#Cc1ccc2c(c1)C(=O)/C(=C/c1ccc([N+](=O)[O-])o1)O2`, the IC50 in the test on Caulobacter vibrioides was 4.57 mM; in the test with Staphylococcus aureus, 3.16 mM.

As to `Cc1ccc(O)c(C(=O)/C=C/c2ccc([N+](=O)[O-])o2)c1`, the IC50 with Staphylococcus aureus was 6.61 mM.

Regarding `CCc1ccc(O)c(C(=O)/C=C/c2ccc([N+](=O)[O-])o2)c1`, in the test on Staphylococcus aureus, the IC50 is 15.8 mM.

As for `CC(=O)Oc1ccc(C)cc1C(=O)/C=C/c1ccc([N+](=O)[O-])o1`, the IC50 in the test on Staphylococcus aureus is 4.79 mM.

On to `O=C1/C(=C/c2ccc([N+](=O)[O-])o2)Oc2ccc([N+](=O)[O-])cc21`, for which the IC50 in the test on Caulobacter vibrioides was 11.7 mM; with Staphylococcus aureus, 3.98 mM.

With `CCc1ccc(OC(C)=O)c(C(=O)/C=C/c2ccc([N+](=O)[O-])o2)c1`, the IC50 with Staphylococcus aureus was 3.98 mM.

For `O=C1/C(=C/c2ccc([N+](=O)[O-])o2)Oc2ccccc21`, the values for the IC50 in the test with Caulobacter vibrioides and in the test on Staphylococcus aureus were 1.29 mM and 0.302 mM, respectively.

For the compound `Cc1ccc2c(c1)C(=O)/C(=C/c1ccc([N+](=O)[O-])o1)O2`, the IC50 is 1.26 mM with Caulobacter vibrioides and 0.115 mM in the test on Staphylococcus aureus.

With `O=C(/C=C/c1ccc([N+](=O)[O-])o1)c1cc([N+](=O)[O-])ccc1O`, the IC50 in the test with Caulobacter vibrioides is 14.8 mM; with Staphylococcus aureus, 17 mM.

Consider `CC(=O)Oc1ccc(Cl)cc1C(=O)/C=C/c1ccc([N+](=O)[O-])o1`, for which the IC50 with Caulobacter vibrioides is 50.1 mM; in the test on Staphylococcus aureus, 10 mM.

With `O=C(/C=C/c1ccc([N+](=O)[O-])o1)c1ccccc1O`, the results for the IC50 in the test on Caulobacter vibrioides and in the test with Staphylococcus aureus were 64.6 mM and 7.24 mM, respectively.

Turning to `CCc1ccc2c(c1)C(=O)/C(=C/c1ccc([N+](=O)[O-])o1)O2`, the values for the IC50 in the test on Caulobacter vibrioides and with Staphylococcus aureus were 2.75 mM and 0.447 mM, respectively.

For `CC(=O)Oc1ccccc1C(=O)/C=C/c1ccc([N+](=O)[O-])o1`, the IC50 in the test on Caulobacter vibrioides was 42.7 mM; in the test on Staphylococcus aureus, 6.92 mM.

Take `O=C1/C(=C/c2ccc([N+](=O)[O-])o2)Oc2ccc(Cl)cc21`: the IC50 was 5.25 mM with Caulobacter vibrioides and 0.575 mM with Staphylococcus aureus.

Regarding `CCCc1ccc2c(c1)C(=O)/C(=C/c1ccc([N+](=O)[O-])o1)O2`, the IC50 in the test on Caulobacter vibrioides was 3.09 mM; in the test on Staphylococcus aureus, 0.447 mM.
